FN deposition inh: fibronectin deposition inhibition; inhibition, % at 12.6 µM; AID 743247; AH1F fibroblasts, Alexa488-fibronectin deposition fluorescence, overnight; 0.086% of 350,000 active;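 active means mean inhibition across replicates of 30% or more, regardless of how many single replicates reach that level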
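Assay system: AH1F fibroblast monolayer, labelled fibronectin deposition. Amount: 10000 cells per well. Also added: labelled fibronectin 24 nM. Compound: single-point pinned compound. Incubation: cell attachment 1 h, compound and FN exposure overnight. Detection: fluorescence after three HBSS washes, excitation 485 nm, emission 525 nm. Read-out: inhibition of fibronectin deposition signal.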
ARNT TACC3 PPI: disruptors of human ARNT/TACC3 interaction. Q9Y6A5. AlphaScreen His-ARNT PAS-B/GST-TACC3 binding, luminescence; TACC3 fragment carries E629A point mutation. inhibition, % at 9.99 µM. 0.66% of 390,000 active. AID 623870;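 active means mean inhibition of replicates at least 50% and at least half of replicates each reaching 50%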
Xi reactivation: reactivates the inactive X chromosome in mouse fibroblasts; AID 743238; 0.055% of 360,000 active; XiGFP mouse fibroblasts, % GFP-positive cells imaging, 3 d; cells co-treated with 5-aza-dC sensitizer; scaled so ellipticine positive control = 100%; activation, % at 7.58 µM;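 active means mean normalized replicate activation at least 10% and every replicate at or above 10%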
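material = 68-5-11 XiGFP fibroblast line | medium = DMEM plus 5-aza-dC sensitizer | schedule = 3 days compound exposure | benchmarks = positive control ellipticine, 6 µM final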
FGF22 binding: shifts melting point of recombinant human FGF22 | Q9HCT0 | recombinant FGF22 thermal shift, SYPRO orange fluorescence; percent of sucrose octasulfate shift, DMSO zero | activity (Tm shift, normalised), % at 9.99 µM | 1.5% of 340,000 active;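 active means mean Tm shift, scaled 0 neutral to 100 positive control, at about 1.3% or above, every replicate too, limit read from the data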
Target sequence (Q9HCT0 whole entry, looked up): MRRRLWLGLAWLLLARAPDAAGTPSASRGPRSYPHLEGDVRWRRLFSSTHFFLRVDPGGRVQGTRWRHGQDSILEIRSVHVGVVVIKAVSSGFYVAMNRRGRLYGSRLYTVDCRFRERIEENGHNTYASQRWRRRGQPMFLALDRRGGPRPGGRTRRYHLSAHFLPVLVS
SIRT5 inh: inhibitors of human sirtuin-5 desuccinylase; Q9NXA8; Purified SirT5, succinyl-peptide AMC, trypsin-coupled fluorescence; inhibition, % at 15 µM; 1.1% of 330,000 active; in the data active means inhibition above about 15%
Target sequence (Q9NXA8 whole entry, looked up): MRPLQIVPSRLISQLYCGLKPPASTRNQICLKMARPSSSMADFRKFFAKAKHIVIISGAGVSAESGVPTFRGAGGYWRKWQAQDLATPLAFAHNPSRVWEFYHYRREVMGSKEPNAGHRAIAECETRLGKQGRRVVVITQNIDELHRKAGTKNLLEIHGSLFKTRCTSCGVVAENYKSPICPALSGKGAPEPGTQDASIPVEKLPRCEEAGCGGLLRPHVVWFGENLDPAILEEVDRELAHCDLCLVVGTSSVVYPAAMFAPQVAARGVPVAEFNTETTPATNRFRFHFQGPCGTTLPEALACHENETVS
DENV2 CPE rescue: inhibitors of DENV2 cytopathic effect. DENV2-infected cells, cytopathic effect rescue, plate reader. CPE inhibition, % at 9.99 µM. 1.7% of 350,000 active. AID 651640; in the data active means CPE inhibition above about 20%, passing the limit was not always enough; tested in BHK-21 cells
A number is an active result; . = inactive; ? = inconclusive; / = not tested or not shown; + = active, no number; ! = a repeat was not active. The list is not random: actives were taken first. Their share in the collection is about 3.8%.

SMILES | FN deposition inh | ARNT TACC3 PPI | Xi reactivation | FGF22 binding | SIRT5 inh | DENV2 CPE rescue
COc1ccc(S(=O)(=O)N(C)C[C@H]2Oc3c(NC(=O)c4ccncc4)cccc3C(=O)N([C@H](C)CO)C[C@@H]2C)cc1 | . | . | . | . | . | 25!
C[C@H](CO)N1C[C@H](C)[C@@H](CN(C)Cc2ccc3c(c2)OCO3)Oc2ccc(NS(=O)(=O)c3cccs3)cc2C1=O | . | . | . | . | . | .
COc1ccc(C#Cc2ccc([C@@H]3[C@@H](CO)N4C(=O)CN(C(=O)c5ccncc5)C[C@@H]34)cc2)cc1 | / | / | . | / | . | 38
O=C(COC(=O)CSc1ccc([N+](=O)[O-])cc1)NCc1cccs1 | . | . | . | . | 15 | .
CCc1ccc(NC(=O)CSc2ccc(-c3ccco3)nn2)cc1 | . | . | . | 43 | . | .
C[C@@H]1CN([C@H](C)CO)C(=O)c2cc(C#CC3CCCCC3)cnc2O[C@@H]1CN(C)S(=O)(=O)c1ccc(F)cc1 | . | . | . | . | . | ?
CO[C@@H]1CN(C)C(=O)c2cc(NS(=O)(=O)c3ccccc3)ccc2OC[C@H](C)N(C)C[C@H]1C | . | . | . | . | . | 20.9
COCc1cn(CC[C@@H]2CC[C@H](NC(=O)Cc3cccnc3)[C@@H](CO)O2)nn1 | . | . | . | . | . | .
O=C(C[C@H]1CC[C@@H](NC(=O)C2CCOCC2)[C@@H](CO)O1)Nc1ccc(-c2ccccc2)cc1 | / | . | . | . | . | .
O=C(/C=C/c1cccs1)N1CCC2(CC1)Oc1ccc(Cl)cc1C(=O)C21CC(c2ccccc2)=NO1 (stereo not given) | . | 24 | . | . | / | .
O=C(O)c1cccc(-n2cccc2/C=C2/NC(=O)N(c3ccc(Cl)cc3)C2=O)c1 | . | . | . | / | 43.9 | .
O=C(O)[C@H]1[C@H](CO)[C@H]2Cn3c(ccc(/C=C/c4ccccc4)c3=O)[C@H]2N1C(=O)c1cnccn1 | / | . | . | . | . | 103
C[C@H](CO)N1C[C@H](C)[C@@H](CN(C)C(=O)NC2CCCCC2)OCCCC[C@H](C)Oc2ccc(NS(=O)(=O)c3ccc(Cl)cc3)cc2C1=O | . | . | . | . | . | .
CCCn1c(O)c(/C=C2\C=NN=C2c2ccccc2)sc1=S | / | . | / | / | / | /
Cc1noc(C)c1NC(=O)Nc1cccc2c1O[C@@H](CN(C)Cc1ccc(C(F)(F)F)cc1)[C@H](C)CN([C@@H](C)CO)C2=O | / | . | . | . | . | 23.3
C[C@@H]1CN([C@H](C)CO)C(=O)c2cc(NC(=O)Cc3ccccc3)ccc2O[C@@H](C)CCCCO[C@@H]1CN(C)C(=O)c1ccncc1 | . | . | . | . | . | .
Cc1ccc(/C=N/NC(=O)c2c(-c3ccccc3)noc2C)c(O)c1 | . | 47 | . | . | . | .
CCCCC(=O)N1CCCC(c2nc(-c3cccc(OC)c3)no2)C1 (stereo not given) | . | . | . | 43.3 | . | .
O=C(Nc1nnc2n1CCS2)c1ccco1 | . | 45 | . | . | . | .
COc1ccc(S(=O)(=O)N(C)C[C@@H]2Oc3ccc(N(C)C)cc3CC(=O)N([C@@H](C)CO)C[C@@H]2C)cc1 | . | . | . | . | . | .
CO[C@H]1CN(C)C(=O)c2ccc(NC(=O)Nc3ccc(Cl)c(Cl)c3)cc2OC[C@H](C)NC[C@@H]1C | 31! | . | . | . | . | .
C[C@@H]1CN([C@@H](C)CO)C(=O)c2cc(NS(=O)(=O)c3ccc(Cl)cc3)ccc2O[C@@H]1CN(C)S(=O)(=O)c1cn(C)cn1 | / | . | . | . | . | .
CO[C@@H]1CN(C)C(=O)c2ccc(NC(C)=O)cc2OC[C@H](C)N(C(=O)Cc2ccccn2)C[C@@H]1C | . | . | . | . | . | .
COc1ccc(NC(=O)N2[C@@H]3CNC[C@H]2C3c2ccc(/C=C/c3ccccc3)cc2)cc1 (stereo not given in full) | . | / | . | / | . | 24.6
CN(C)C1CN(Cc2cn(Cc3ccc(F)cc3)nn2)S(=O)(=O)C1 (stereo not given) | . | / | . | . | . | .
SMILES | FN deposition inh | ARNT TACC3 PPI | Xi reactivation | FGF22 binding | SIRT5 inh | DENV2 CPE rescue
O=C(N/N=C1\CC2CC=CC12)c1ccccc1Cl (stereo not given) | . | / | . | . | . | .
CC(=O)N1C[C@H]2CON(C)[C@H]2C[C@H]1c1cccc(-c2ccc(C#N)cc2)c1 | / | / | . | . | . | 21
CN1[C@@H]2c3ccc(/C=C/c4ccccc4)c(=O)n3C[C@H]1[C@H](CO)[C@H]2C(=O)NC1Cc2ccccc2C1 | . | . | . | . | . | .
CCc1ccc(O)c(CNCCNCc2cc(CC)ccc2O)c1 | . | . | . | . | / | 73
O=C(N/N=C/c1cc([N+](=O)[O-])ccc1Cl)c1cnccn1 | . | . | . | 43 | . | .
CN1C(=O)c2cc(NC(=O)c3cccc(F)c3)ccc2OC[C@H]2O[C@H](CC(=O)NCC3CCCCC3)CC[C@@H]21 | . | . | . | . | . | .
C[C@H](CO)N1C[C@H](C)[C@@H](CN(C)C(=O)C2CCCCC2)Oc2ncc(C#CC3CCCCC3)cc2C1=O | . | / | . | / | / | /
COc1cc(/C=N/NC(=O)c2cc[n+]([O-])cc2)ccc1O | . | 77 | . | . | . | .
CC(C)(C)c1nnc(NS(=O)(=O)c2ccc(F)cc2)s1 | . | . | . | . | . | .
C[C@@H]1CN([C@H](C)CO)C(=O)Cc2cc(NC(=O)CCN3CCOCC3)ccc2O[C@H]1CN(C)C(=O)Nc1ccc2c(c1)OCO2 | / | 46 | . | . | . | .
CCC(=O)Nc1ccc2c(c1)C(=O)N(C)[C@@H]1CC[C@@H](CC(=O)N[C@H](C)c3ccccc3)O[C@@H]1CO2 | . | . | . | . | . | .
COc1ccccc1CNC(=O)C1CCC(CNS(=O)(=O)c2ccc(F)cc2)CC1 (stereo not given) | . | . | . | . | 21 | .
COc1ccccc1Oc1nc2c(c(=O)n(Cc3ccccc3F)c(=O)n2C)n1C | . | . | / | / | / | /
COC(=O)c1c(C(C)=O)c(C)n(C)c1C | . | . | . | . | 16 | .
CCCC(=O)N1CC2(C1)CN(C(=O)Nc1cccc(F)c1)[C@H](CO)c1c2c2ccc(OC)cc2n1C | . | / | . | . | . | .
O=C(CS)NCCCCCCNC(=O)[C@H]1C[C@H]2C(=O)NCC(=O)N2[C@H]1c1cccc(OCCO)c1 | / | . | / | . | . | .
O=C(NC(c1ccccc1)c1ccccc1)c1cccc(S(=O)(=O)NCc2ccccc2)c1 | . | + | . | . | . | /
CN1C(=O)c2cc(NC(=O)c3cccc(F)c3)ccc2OC[C@@H]2O[C@H](CC(=O)N3CCc4ccccc4C3)CC[C@H]21 | . | . | . | . | . | .
CNCCCNC(=O)c1ccc(/C=N/O)nc1 | . | 61 | . | . | . | .
C[C@H](CO)N1C[C@H](C)[C@H](CN(C)S(=O)(=O)c2ccc(F)cc2)OCCCC[C@H](C)Oc2ccc(NC(=O)CCCN(C)C)cc2C1=O | . | . | . | . | . | 33.6

Assay outcomes from PubChem BioAssay.
